Bioassay records from PubChem BioAssay.
An excerpt weighted towards active compounds, which were near 4% of everything screened.
OX1R antag-1: antagonists of human orexin 1 receptor (OX1R); Orexin/Hypocretin receptor type 1 (Homo sapiens), O43613; OX1R-expressing cells, FRET antagonist read-out; inhibition, % at 6.6 µM; 330,000 tested, 1.8% active; in the data active means inhibition mostly above about 38%, no sharp cut-off; inactive means mostly below about 40%
OX1R antag-2: OX1R (HCRTR1) antagonists, primary screen, fluorescence, CHO/OX1R cells, Fluo-8 calcium, orexin A; Fluo-8 calcium fluorescence; inhibition, % at 5 µM; 330,000 tested, 0.43% active;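 active means inhibition above its plate's threshold, mean inhibition of all tested compounds on the plate plus 3 SD, cut at about 37% in these data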
TAAR1 antag: human TAAR1 antagonists, primary screen, Fluo-8 calcium fluorescence, CHO RD-HGA16 cells. 360,000 tested, 1.5% active. antagonist. Trace amine-associated receptor 1 (Homo sapiens), Q96RJ0. inhibition, % at 3 µM;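 active means inhibition above a per-plate cutoff, the mean inhibition of test compounds on that plate plus 3 SD, cut at about 49% in these data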
Target sequence (Q96RJ0 whole entry, looked up): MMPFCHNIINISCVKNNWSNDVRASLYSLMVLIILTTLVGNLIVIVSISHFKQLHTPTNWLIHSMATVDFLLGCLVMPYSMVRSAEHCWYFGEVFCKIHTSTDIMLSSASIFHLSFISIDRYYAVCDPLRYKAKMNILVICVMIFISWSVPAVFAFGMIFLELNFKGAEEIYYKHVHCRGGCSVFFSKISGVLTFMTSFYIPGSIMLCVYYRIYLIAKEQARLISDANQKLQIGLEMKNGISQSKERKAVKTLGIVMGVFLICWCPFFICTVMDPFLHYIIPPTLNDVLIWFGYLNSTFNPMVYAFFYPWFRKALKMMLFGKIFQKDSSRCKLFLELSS
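System: RD-HGA16 CHO cells with stable hTAAR1 and Gα16 | Probe or stimulus: EC80 β-phenethylamine stimulus | Dosing: 3 µM, single point | Times: Dye loading 75 min at 37 °C, then 30 min room temperature | Measured by: Fluo-8 calcium-sensitive fluorescence | Read-out basis: % inhibition of agonist calcium response | Replicates: n of 1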
NTR1 agonist: agonists of human NTR1, primary screen, imaging, U2OS cells, beta-arrestin-GFP, high content. Neurotensin receptor type 1 (Homo sapiens), P30989. NTR1-U2OS beta-arrestin-GFP spot imaging, agonist mode. activation, % at 20 µM. 330,000 tested, 0.17% active;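 active means activation at or above 40% of the spot to cytoplasm intensity ratio, with at least 20 cells analyzed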
CHO parental Ca: ATP-evoked calcium signal inhibitors, parental CHO, primary screen, counter-screen for OX1R antagonist project, cell-based, fluorescence, Fluo-8 calcium dye. 330,000 tested, 0.63% active. parental CHO-K1, ATP-induced calcium, Fluo-8 fluorescence. inhibition, % at 5.6 µM. AID 463079, 2010;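 active means inhibition above that plate's mean sample inhibition plus 3 SD, cut at about 26% in these data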
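Measured by: calcium-sensitive Fluo-8 fluorescence / Test system: CHO parental line / Controls: ATP-challenged DMSO wells low, unchallenged DMSO wells high / Measure: % inhibition / Compound: single nominal dose of 5.6 µM per compound / Replicates: single well per compound, no replicates / Reagent: ATP as calcium-mobilizing challenge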
TAAR1 ag: human TAAR1 agonists, primary screen, Fluo-8 calcium fluorescence, CHO RD-HGA16 cells. AID 624467, 2012. vehicle wells 0%, saturating PEA agonist 100%. 360,000 tested, 0.99% active. Trace amine-associated receptor 1 (Homo sapiens), Q96RJ0. activation, % at 3 µM;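 active means activation above the mean activation of all test compounds in the run plus 3 SD, cut at about 38% in these data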
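System: CHO-derived RD-HGA16 cells with stable Gα16 and human TAAR1 / Times: 17-24 h plating, Fluo-8 75 min 37 °C, 30 min RT / Technique: calcium-sensitive Fluo-8 signal, excitation 470-495, emission 515-575 nm / Measure: % activation relative to PEA EC100 response / Benchmarks: DMSO and PEA EC100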
OX1R Fluo8 conf: OX1R (HCRTR1) antagonists, confirmation, fluorescence, CHO/OX1R cells, Fluo-8 calcium, orexin A; shares compounds with OX1R antag-2; orexin A calcium Fluo-8 fluorescence; inhibition, % at 5 µM; 1,100 tested, 38% active; in the data active means inhibition above about 29%
CHO Ca triplic: ATP-evoked calcium inhibition in parental CHO, counter-screen for OX1R antagonist project, cell-based, fluorescence, CHO-K1, triplicate. ATP-induced calcium, Fluo-8 fluorescence. AID 492965, 2010. 1,100 tested, 9.3% active. inhibition, % at 5.6 µM. shares compounds with OX1R antag-2;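 active means inhibition above a per-plate limit, the mean inhibition of that plate's test compounds plus 3 SD, cut at about 25% in these data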
Hits are given with their value; . = inactive; / = not tested or not shown.

SMILES	OX1R antag-1	OX1R antag-2	TAAR1 antag	NTR1 agonist	CHO parental Ca	TAAR1 ag	OX1R Fluo8 conf	CHO Ca triplic
CC(=O)N1N=C(c2cccc(NS(C)(=O)=O)c2)CC1c1cccs1 (stereo not drawn)	.	.	.	.	.	.	/	/
CCCCOc1ccc(C(=O)NC2CCCCN(CCC)C2=O)cc1 (stereo not drawn)	/	/	.	/	/	.	/	/
COC(=O)c1c(-c2ccc(OC)cc2)oc2ccc(-c3ccc(OC)nc3)cc12	.	.	.	.	.	.	/	/
COc1ccc(NC(=O)CSc2nnc(-c3ccoc3C)n2CCc2ccccc2)cc1	.	.	.	.	.	.	.	.
Cc1ccc(OCCC(=O)N(CCC(C)C)c2c(N)n(Cc3ccccc3)c(=O)[nH]c2=O)cc1	.	.	/	.	.	/	.	.
COc1ccc(Cc2nnc(NC(=O)c3ccccc3)s2)cc1OC	/	/	.	.	/	.	/	/
C/C(=N\Nc1ccc(S(N)(=O)=O)cc1[N+](=O)[O-])c1ccccc1O	.	.	.	.	.	.	/	/
O=C(COC(=O)c1cccs1)c1ccc2c(c1)OCCO2	.	.	.	.	.	.	/	/
COCCn1c(=O)[nH]c2cc(C(=O)N3CCN(c4cccc(Cl)c4)CC3)ccc2c1=O	.	.	.	.	.	.	.	.
CCCCCC(O)(c1ccc(OCC)cc1)C(CN1CCOCC1)c1ccccc1 (stereo not drawn)	.	.	.	.	.	.	/	/
COc1ccc(Br)cc1S(=O)(=O)Nc1ncn[nH]1	.	.	.	.	.	.	/	/
CC(=O)Nc1ccc(S(=O)(=O)NCC(=O)OCC(=O)c2cc(C)n(-c3ccc4c(c3)OCO4)c2C)cc1	.	.	.	.	.	.	/	/
COc1ccc(-c2nc(C#N)c(NCc3ccccc3Cl)o2)cc1OC	.	.	.	.	.	.	/	/
CC(NCC(=O)Nc1cc(S(=O)(=O)N2CCCCCC2)ccc1Cl)c1ccccc1 (stereo not drawn)	.	.	.	.	.	.	.	26.1
Cc1cnn2c(C3CC3)ccnc12	.	.	.	.	.	.	.	.
O=C(COC(=O)c1cccs1)c1ccc2ccccc2c1	.	.	.	.	.	.	.	.
Cc1ccccc1OCCC(=O)Nc1cccc(S(=O)(=O)Nc2ccccc2Cl)c1	.	45.3	.	.	.	.	.	.
COCCN(C(=O)COC(=O)c1oc2ccc(OC)cc2c1C)c1c(N)n(Cc2ccccc2)c(=O)[nH]c1=O	.	.	.	.	.	.	/	/
CC(=O)OCCNc1cc(N2CCN(C)CC2)c2noc3c2c1C(=O)c1ccccc1-3	/	/	.	/	/	.	/	/
Cc1ccccc1OC(=O)c1cccnc1	/	/	.	.	/	.	/	/
Cc1cc([N+](=O)[O-])ccc1NCc1ccccc1	.	49.6	/	.	.	/	.	.
O=S(=O)(c1ccc2c(c1)OCCO2)N1CCN(Cc2ccccc2)CC1	.	.	.	.	.	.	.	.
Cn1c(=O)c(C(=O)NNC(=O)c2ccc(Br)cc2)c(O)c2ccccc21	.	.	.	.	.	.	.	.
O=C(OCc1nc2ccsc2c(=O)[nH]1)c1cccc(S(=O)(=O)N2CCOCC2)c1	.	.	.	.	.	.	/	/
O=C(NNC(=S)NC(=O)c1cccnc1)c1ccccc1	.	.	.	.	.	.	/	/
SMILES	OX1R antag-1	OX1R antag-2	TAAR1 antag	NTR1 agonist	CHO parental Ca	TAAR1 ag	OX1R Fluo8 conf	CHO Ca triplic
Cc1ccc2nc(N3CCN(S(=O)(=O)c4ccc5c(c4)OCCO5)CC3)c(C#N)cc2c1	.	.	.	.	.	.	/	/
COc1ccc(C(C)=O)c2c(O)cccc12	.	.	.	.	.	.	.	.
COc1ccccc1N1CCN(c2cc(C)nc3nc(C)nn23)CC1	.	.	.	.	.	.	.	.
O=C1NCC(c2ccccc2)C1C(=O)N/N=C\c1ccc(-c2ccc(Cl)c(Cl)c2)o1 (stereo not drawn)	.	51.6	.	.	.	.	51.3	.
C=CCC1(/C=N/O)CCOC(C)(C)C1 (stereo not drawn)	.	.	.	.	.	.	/	/
COc1ccc(NS(=O)(=O)c2cccc(NC(=O)COc3ccccc3[N+](=O)[O-])c2)cc1	.	50.8	.	.	.	.	.	.
COc1ccc(CCC(=O)NCc2ccccc2OC)cc1	.	.	.	.	.	.	.	.
CCCc1ccc(C(=O)NC(=O)c2ccccc2O)cc1	.	.	.	.	.	.	.	73.4
N#C/C(=N\Nc1ccc(Cl)cc1)C(=N)N1CCCCCC1	.	.	.	.	.	.	.	.
Cc1cccc(NC(=S)NCc2ccccc2Cl)c1C	.	66.4	.	.	.	.	.	.
O=C(O)c1ccccc1C(=O)Nc1cccc([N+](=O)[O-])c1	.	.	.	.	.	.	/	/
O=C(Nc1ccccc1)Nc1cccc(C(F)(F)F)c1	.	.	.	.	.	.	.	.
Cc1ccc(S(=O)(=O)N(C)c2ccc(OC(=O)c3cccs3)cc2)cc1	.	.	.	.	.	.	.	.
CCC(Oc1ccccc1)C(=O)OCC(=O)Nc1sccc1C(N)=O (stereo not drawn)	.	43.8	.	.	.	.	.	.
COc1ccc(C2NC3=C(CCC3)C3(C#N)C4(N=C(N)C23C#N)OCCO4)cc1 (stereo not drawn)	.	.	.	.	.	.	.	.
Cc1ccc(CNC(=O)[C@]2(C)CCC[C@@]3(C)C4CC[C@@]5(C)C[C@]4(CCC32)CC5=O)cc1 (stereo partly drawn)	.	.	.	.	.	.	/	/
Oc1c(C(c2cccs2)N2CCN(c3ccccc3)CC2)ccc2cccnc12 (stereo not drawn)	.	.	/	.	.	/	/	/
O=C(O)CN(Cc1ccccc1)S(=O)(=O)c1ccc2c(c1)OCCO2	.	.	.	.	.	.	.	.
C(=C\c1ccccc1)/CN1CCN(c2ncnc3c2oc2ccccc23)CC1	.	48.1	.	.	.	.	.	56.6
COCc1cc(N2CCNC[C@@H]2C)ccc1N1CCN(Cc2ccccc2)[C@@H](C)C1	/	/	.	/	/	.	/	/
Cc1cc2c3c([nH]c2cc1S(=O)(=O)N1CCC2(CC1)OCCO2)CCCC3=O	.	.	.	.	.	.	/	/
O=C1CN(C(=O)CCCc2c[nH]c3ccccc23)c2ccccc2N1	.	59.2	.	.	.	.	29.5	.
